Measured values as given in paper PMC8054679 (Analytical biochemistry, 2020).
“Also recorded” adds a separate entry of the source.

Experiments:
[1] = test system: Hsp70-CHIP interaction (myc-LgBiT-IEEVD / SmBiT-CHIP-FLAG); type: cell-based; conditions: for effect on NanoBiT luminescence, single dose: 5 μM, 6 hours, mean ± SD (n=3)
Method in brief: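 Stable reporter cells induced overnight with dox 100 μg/mL in 96-well plates. Peptides (DMSO-dissolved) given at 10 µM for 1 h; small-molecule inhibitors given at 5 µM for 6 h. Live-cell substrate added in Opti-Mem, 5 min dark at room temperature, then read at 500 ms integration. Uninduced background subtracted; normalized to DMSO control as percent; mean ± SD, n=3.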

[2] = test system: Hsp70; assay: Western blot of lysate protein levels: Hsp70; type: cell-based; conditions: compared to vehicle; western blot of treated NanoBiT cells
Method in brief: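 Reporter cells dox-induced overnight, then given test compound for 6 h. Inputs denatured 5 min at 95 °C. Blots blocked 1 h, primary antibody 1:1000 overnight at 4 °C, secondary 1:10000 for 1 h.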

[3] = test system: NanoBiT reporter components (myc-LgBiT-IEEVD, SmBiT-CHIP-FLAG); assay: Western blot of lysate protein levels: NanoBiT reporter components; type: cell-based; conditions: anti-myc or anti-FLAG
[4] = test system: dox-inducible NanoBiT reporter in NanoBiT cells; assay: NanoBiT luminescence assay of dox-dependence and signal stability; type: cell-based; conditions: dox 100 μg/mL, 24 hours
Method in brief: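 HEK293 Flp-In T-REx cells electroporated with a bicistronic myc-LgBiT-IEEVD/SmBiT-CHIP-FLAG vector plus pOG44, selected with 100 µg/mL hygromycin, and cloned. Cells cultured in 96-well plates ±dox 100 μg/mL for 24 h. Live-cell furimazine substrate added in Opti-Mem, 5 min dark at room temperature, then read at 500 ms integration. Uninduced-cell background subtracted; mean ± SD, n=3.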

[5] = test system: CHIP TPR domain; conditions: cited from earlier work

Molecule: CO[C@H]1/C=C\C=C(/C)C(=O)NC2=CC(=O)C(NCCN(C)C)=C(C[C@@H](C)C[C@H](OC)[C@H](O)[C@@H](C)/C=C(\C)[C@@H]1OC(N)=O)C2=O [17-DMAG, 17-dimethylaminoethylamino-17-demethoxygeldanamycin]
- effect on NanoBiT luminescence, single dose ([1]; percent of DMSO control): reduced the luminescence
- total abundance of Hsp70 in the lysate [2]: increased the total abundance of Hsp70 in the lysate; also recorded: induces Hsp70 levels

Molecule: CCn1c(=O)/c(=C2\Sc3cc(Cl)ccc3N2C)s/c1=C\c1scc[n+]1Cc1ccccc1.[Cl-] [JG-98]
- effect on NanoBiT luminescence, single dose ([1]; percent of DMSO control): reduced luminescence
- stability/expression of NanoBiT reporter components [3]: partially destabilized both components of the NanoBiT reporter

Molecule: CCn1c(=O)/c(=C2\SCCN2C)s/c1=C\c1scc[n+]1Cc1ccccc1.[Cl-] [JG-258]
- effect on NanoBiT luminescence, single dose ([1]; percent of DMSO control): but not an inactive control, JG-258, reduced luminescence

Molecule: C[C@H]1c2cccc(O)c2C(=O)C2=C(O)[C@]3(O)C(=O)C(C(N)=O)=C(O)[C@@H](N(C)C)[C@@H]3[C@@H](O)[C@@H]21 [dox, doxycycline]
- stability/expression of NanoBiT reporter components [3]: both reporter components were expressed in response to dox, with little background
- luminescence with dox ([4]; mean ± SD (n=3)): 47300 ± 1270 RLU
- fold increase of luminescence compared to control without dox ([4]; n=3): 31 fold

Molecule: Ac-LWWPD
- efficacy in the NanoBiT assay ([1]; discussion statement, peptide without CPP): no efficacy
- affinity for CHIP in vitro ([5]; in vitro, see Figure 1 (FP, adapted from ref 21)): sub-micromolar affinity

Molecule: LWWPD
- binding to CHIP's purified TPR domain relative to IEEVD ([5]; FP, peptide in vitro, fold better than IEEVD): at least 10 fold

Molecule: R9-LWWPD
- reduction of NanoBiT luminescence ([1]; 10 μM peptide, 1 hour, normalized to DMSO control, n=3): approximately 40%
- effect on NanoBiT luminescence, peptides, single dose ([1]; 10 μM, 1 hour, percent of DMSO control, n=3): cell active inhibitor
